One data set concerns Emu-TCL1. In words: Induction of apoptosis in mouse Emu-TCL1 cells model of CLL assessed as mitochondrial membrane depolarization at 10 uM after 48 hrs by TMRM dye based flow cytometric analysis. Format: functional, cell-based. In a few lines: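 Splenocytes from Eμ-TCL1 leukaemic mice were treated with 10 μM or DMSO vehicle for 48 h, then TMRM-loaded. Flow cytometry gave the percentage of TMRM-low cells as mean ± SD (n = 3).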

A further data set relates to NIH3T3. In words: Cytotoxicity against mouse NIH3T3 cells assessed as inhibition of cell growth measured after 24 hrs by neutral red uptake assay. The following applies: NIH3T3, 24 h. Format: functional, cell-based. In a few lines: (§1)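 Neutral red uptake viability test. NIH3T3 fibroblasts or primary human oral epithelial cells were exposed to compound at 0.1 to 120 μM. EC50 was derived, with SD below 5%.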

Data set [1] in a line: Induction of Pro-apoptosis in human HL-60 cells assessed as increase in apoptotic cells at 10 uM after 48 hrs by Annexin-V/PI-staining based flow cytometry. Format: functional. Background: A flow cytometer gives signals particle by particle.
Data set [2] can be described thus: Ratio of IC50 for cytotoxicity against human […] assessed as inhibition of cell growth measured after 48 hrs to IC50 for cytotoxicity against human A2780 cells assessed as inhibition of cell growth measured after 48 hrs. In kind it is functional. In a few lines: (§2)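 MTT assay: cells exposed to increasing compound concentrations for 48 h. Lines were A2780 and its P-gp-overexpressing A2780AD counterpart, and HeLa and HeLa β3 (tubulin β3-overexpressing). IC50 is the mean ± SD of three independent experiments. R/S is the IC50 in the resistant line divided by that in the parental line.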

In a further data set the test system is A549. In words: Cytotoxicity against human A549 cells assessed as inhibition of cell growth measured after 48 hrs by MTT assay. In kind it is functional, cell-based. To be noted: A549, 48 h. (Tetrazolium assays rely on reduction of a dye to a coloured formazan, in cell work by metabolically active cells.)
For data set [3], the system named is HeLa. Briefly: Cytotoxicity against human HeLa cells assessed as inhibition of cell growth measured after 48 hrs by MTT assay. Format: functional, cell-based. The method, boiled down: (§3)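 MTT assay. Cells were exposed for 48 h to increasing concentrations of compound. Ovarian A2780 was paired with its P-gp-overexpressing A2780AD counterpart, and HeLa with HeLa β3, which overexpresses the tubulin β3 isotype. IC50 is the mean ± SD of three independent experiments.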

For data set [4], the system named is A2780. Briefly: Cytotoxicity against human A2780AD cells assessed as inhibition of cell growth measured after 48 hrs by MTT assay. Format: functional, cell-based. To be noted: A2780, 48 h. The method, boiled down: as §3
Data set [5] can be described thus: Ratio of IC50 for cytotoxicity against human HeLa cells overexpressing tubulin beta3 assessed as inhibition of cell growth measured after 48 hrs to IC50 for cytotoxicity against human HeLa cells assessed as inhibition of cell growth measured after 48 hrs. In kind it is functional. The method, boiled down: as §2
Another data set concerns the target Tubulin (Homo sapiens) (UniProt P68371+Q9H4B7+P0DPH7+P68366+Q13509+Q71U36+P04350+Q3ZCM7+P07437+P68363+Q9BQE3+Q6PEY2+Q13885+Q9BVA1+Q9BUF5). Briefly: Binding affinity to microtubule polymerization (unknown origin) assessed as formation of microtubule at 27.5 uM measured for 2 hrs by plate reader method. Format: protein-complex assay. In a few lines: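 25 μM tubulin in GAB buffer with compound at 27.5 μM or DMSO vehicle; podophyllotoxin 27.5 μM as destabiliser control. Polymerisation started by raising temperature from 4 to 37 °C at time 0; microtubule formation followed as absorbance increase over time.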

In data set [6] the test system is HeLa. Briefly: Cytotoxicity against human HeLa cells overexpressing tubulin beta3 assessed as inhibition of cell growth measured after 48 hrs by MTT assay. In kind it is functional, cell-based. In a few lines: as §3
Data set [7] has as its system A2780. In words: Cytotoxicity against human A2780 cells assessed as inhibition of cell growth measured after 48 hrs by MTT assay. In kind it is functional, cell-based. The following applies: A2780, 48 h. The method, boiled down: as §3
Data set [8] in a line: Induction of Pro-apoptosis in human HL-60 cells assessed as increase in apoptotic cells at 25 uM after 24 hrs by TMRM dye based flow cytometric analysis. In kind it is functional.
Data set [9] in a line: Induction of Pro-apoptosis in human HL-60 cells assessed as increase in apoptotic cells at 10 uM after 24 hrs by TMRM dye based flow cytometric analysis. In kind it is functional.
Data set [10] concerns HL-60. Briefly: Induction of autophagy in human HL-60 cells assessed as increase in p62 protein level at 10 uM […] by Immunoblotting analysis. In kind it is functional, cell-based.
Data set [11] relates to SCC-4. Briefly: Induction of autophagy in human SCC-4 cells assessed as increase in LC3-II to LC3-I ratio at 10 uM in absence of EBSS measured after 3 hrs by Western blot analysis. In kind it is functional, cell-based. The method, boiled down: (§4)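 SCC4 cells were pre-incubated with or without EBSS for 30 min, then given 10 μM compound, with 10 μM chloroquine as reference, for 3 h. LC3-I/II was assessed by Western blot with GAPDH loading control. The LC3-II/LC3-I ratio came from densitometry, as mean ± SEM of four experiments, with an unpaired one-tailed t-test.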
For orientation: A western blot detects proteins with antibodies after separation by electrophoresis.

Data set [12] deals with SCC-4. Briefly: Induction of apoptosis in human SCC-4 cells assessed as increase in apoptotic cells at 2 uM after 48 hrs by Annexin V-FITC/PI staining based flow cytometry method. In kind it is functional, cell-based. The method, boiled down: (§5)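 SCC4 cells were treated at 0.5 or 2 μM for 48 h, then stained with Annexin V/PI and analysed by flow cytometry. Data are mean ± SEM of three independent experiments, with an unpaired one-tailed t-test versus vehicle.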

In data set [13] the test system is SCC-4. Briefly: Induction of apoptosis in human SCC-4 cells assessed as increase in apoptotic cells at 0.5 uM after 48 hrs by Annexin V-FITC/PI staining based flow cytometry method. Format: functional, cell-based. In a few lines:
as §5

Data set [14] deals with HL-60. In words: Induction of autophagy in human HL-60 cells assessed as increase in LC3-II protein level at 10 uM measured up to 1 hr by Immunoblotting analysis. In kind it is functional, cell-based.
A further data set has as its system Ca9-22. Briefly: Cytotoxicity against human Ca9-22 cells assessed as reduction in cell viability measured after 48 hrs by alamar blue viability assay. In kind it is functional, cell-based. The following applies: Ca9-22, 48 h. In a few lines: (§6)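 Oral squamous carcinoma cells were exposed for 48 h to at least 8 increasing concentrations. Viability was read by AlamarBlue. IC50 is the concentration that halves viability, taken as the mean ± SD of at least three independent experiments.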

Data set [15] is described as follows: Cytotoxicity against human Primary oral epithelial cells assessed as inhibition of cell growth measured after 24 hrs by neutral red uptake assay. Format: toxicity, cell-based. The method, boiled down: as §1
Data set [16] deals with SCC-4. In words: Induction of autophagy in human SCC-4 cells assessed as increase in LC3-II to LC3-I ratio at 10 uM incubated for 30 mins in presence of EBSS followed by compound addition and measured after 3 hrs by Western blot analysis. Format: functional, cell-based. In a few lines:
as §4

The target of data set [17] is Nuclear factor NF-kappa-B complex (Homo sapiens) (UniProt Q00653+P19838+Q04206). In words: Inhibition of NF-kappaB phosphorylation in human HL-60 cells at 10 uM measured after 2 hrs by Immunoblotting analysis. Format: cell-based. In a few lines: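 HL-60 cells were treated at 10 μM or with DMSO vehicle for 2 h. Phospho-NF-κB and phospho-Erk1/2 were immunoblotted and quantified by densitometry relative to β-tubulin. Data are mean ± SD (n = 2), analysed by one-way ANOVA.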

Data set [18] is described as follows: Cytotoxicity against human TR146 cells assessed as reduction in cell viability measured after 48 hrs by alamar blue viability assay. In kind it is functional, cell-based. To be noted: TR146, 48 h. In a few lines: as §6
Data set [19] concerns KYSE-520 cell line. Briefly: Cytotoxicity against human KYSE520 cells assessed as inhibition of cell growth measured after 72 hrs by alamar blue viability assay. In kind it is functional, cell-based. The following applies: KYSE-520, 72 h. In a few lines:
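KYSE-520 oesophageal cells were exposed to at least 8 increasing concentrations for 48 h or 72 h. Viability was read out to give IC50, as the mean ± SD of at least three independent experiments.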

The subject of data set [20] is SCC-4. Briefly: Cytotoxicity against human SCC-4 cells assessed as reduction in cell viability measured after 48 hrs by alamar blue viability assay. To be noted: SCC-4, 48 h. Format: functional, cell-based. In a few lines:
as §6

Data set [21] concerns HL-60. Briefly: Induction of autophagy in human HL-60 cells assessed as increase in LC3-II protein level at 10 uM in presence of chloroquine […] by Immunoblotting analysis. Format: functional, cell-based.
The subject of a further data set is OE33. In words: Cytotoxicity against human OE33 cells assessed as inhibition of cell growth measured after 72 hrs by MTT assay. In kind it is functional, cell-based. The following applies: OE33, 72 h. The method, boiled down:
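Oesophageal adenocarcinoma lines were exposed to at least 8 increasing concentrations for 72 h. Viability was measured by MTT. IC50 is the mean ± SD of at least three independent experiments.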

The test system of data set [22] is KYSE-520 cell line. In words: Induction of apoptosis in human KYSE520 cells assessed as increase in apoptotic cells at 3 to 10 uM after 72 hrs by Annexin V-FITC/PI staining based flow cytometry method. In kind it is functional, cell-based. The following applies: dose 3-10 µM. The method, boiled down: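 KYSE-520 cells were treated at 3 and 10 μM for 72 h, then analysed by flow cytometry after Annexin V/PI dual staining.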

The source made the active and inactive calls. No cut-off for these calls is given here. Where only a bound is given, the exact number is not on record here.

As a reminder, the EC50 is the concentration at which the effect is half-maximal. A word on the IC50: it is the concentration that inhibits the measured activity by half.

Chain of Nuclear factor NF-kappa-B complex (Homo sapiens) (P19838 whole entry, looked up): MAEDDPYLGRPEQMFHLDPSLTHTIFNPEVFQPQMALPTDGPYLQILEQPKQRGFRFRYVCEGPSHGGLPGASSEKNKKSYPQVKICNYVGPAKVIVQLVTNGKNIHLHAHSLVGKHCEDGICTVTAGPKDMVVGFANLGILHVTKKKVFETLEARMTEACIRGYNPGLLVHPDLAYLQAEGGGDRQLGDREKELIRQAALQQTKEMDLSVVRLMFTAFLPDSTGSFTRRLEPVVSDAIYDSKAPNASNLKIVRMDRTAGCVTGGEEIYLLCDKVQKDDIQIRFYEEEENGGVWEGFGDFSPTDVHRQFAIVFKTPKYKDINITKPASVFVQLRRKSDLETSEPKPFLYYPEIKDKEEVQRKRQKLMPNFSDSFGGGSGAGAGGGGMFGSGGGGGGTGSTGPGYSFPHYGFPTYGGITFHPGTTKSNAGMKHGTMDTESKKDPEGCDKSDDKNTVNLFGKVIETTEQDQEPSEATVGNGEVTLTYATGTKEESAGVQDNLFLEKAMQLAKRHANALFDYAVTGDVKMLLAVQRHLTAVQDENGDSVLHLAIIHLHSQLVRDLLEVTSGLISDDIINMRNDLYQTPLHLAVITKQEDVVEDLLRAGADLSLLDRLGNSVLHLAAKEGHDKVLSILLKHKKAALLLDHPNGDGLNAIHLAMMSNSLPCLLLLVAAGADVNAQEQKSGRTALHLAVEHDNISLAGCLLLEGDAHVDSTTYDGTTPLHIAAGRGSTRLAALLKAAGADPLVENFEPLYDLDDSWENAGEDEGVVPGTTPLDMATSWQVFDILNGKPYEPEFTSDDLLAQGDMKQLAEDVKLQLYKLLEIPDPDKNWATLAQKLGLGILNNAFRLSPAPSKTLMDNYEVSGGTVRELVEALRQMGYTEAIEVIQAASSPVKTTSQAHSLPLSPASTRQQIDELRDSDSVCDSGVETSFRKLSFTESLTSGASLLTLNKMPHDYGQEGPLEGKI
Chain of Nuclear factor NF-kappa-B complex (Homo sapiens) (Q00653 whole entry, looked up): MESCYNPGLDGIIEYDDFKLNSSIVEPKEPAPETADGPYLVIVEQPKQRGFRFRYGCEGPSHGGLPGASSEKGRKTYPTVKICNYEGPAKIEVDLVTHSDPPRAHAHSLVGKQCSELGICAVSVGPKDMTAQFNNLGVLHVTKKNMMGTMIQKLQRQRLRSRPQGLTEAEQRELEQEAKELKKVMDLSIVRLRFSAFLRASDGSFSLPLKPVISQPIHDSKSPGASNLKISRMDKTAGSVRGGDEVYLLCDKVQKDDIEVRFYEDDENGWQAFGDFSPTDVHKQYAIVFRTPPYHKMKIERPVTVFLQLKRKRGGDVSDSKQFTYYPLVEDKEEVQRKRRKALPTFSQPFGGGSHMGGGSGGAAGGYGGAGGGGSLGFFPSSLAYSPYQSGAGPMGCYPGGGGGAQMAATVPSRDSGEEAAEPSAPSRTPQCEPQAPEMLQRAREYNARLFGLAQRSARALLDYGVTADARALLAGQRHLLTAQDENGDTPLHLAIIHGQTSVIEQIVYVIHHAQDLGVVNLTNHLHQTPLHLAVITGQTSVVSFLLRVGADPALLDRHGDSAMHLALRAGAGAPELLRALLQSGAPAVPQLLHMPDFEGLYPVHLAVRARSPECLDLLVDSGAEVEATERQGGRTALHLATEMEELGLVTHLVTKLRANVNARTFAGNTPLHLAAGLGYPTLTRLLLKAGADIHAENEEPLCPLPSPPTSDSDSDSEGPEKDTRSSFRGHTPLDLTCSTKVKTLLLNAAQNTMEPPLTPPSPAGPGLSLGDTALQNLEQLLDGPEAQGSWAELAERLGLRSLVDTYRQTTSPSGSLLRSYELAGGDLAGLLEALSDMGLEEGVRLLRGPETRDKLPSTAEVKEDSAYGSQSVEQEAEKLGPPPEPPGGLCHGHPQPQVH
Chain of Nuclear factor NF-kappa-B complex (Homo sapiens) (Q04206 whole entry, looked up): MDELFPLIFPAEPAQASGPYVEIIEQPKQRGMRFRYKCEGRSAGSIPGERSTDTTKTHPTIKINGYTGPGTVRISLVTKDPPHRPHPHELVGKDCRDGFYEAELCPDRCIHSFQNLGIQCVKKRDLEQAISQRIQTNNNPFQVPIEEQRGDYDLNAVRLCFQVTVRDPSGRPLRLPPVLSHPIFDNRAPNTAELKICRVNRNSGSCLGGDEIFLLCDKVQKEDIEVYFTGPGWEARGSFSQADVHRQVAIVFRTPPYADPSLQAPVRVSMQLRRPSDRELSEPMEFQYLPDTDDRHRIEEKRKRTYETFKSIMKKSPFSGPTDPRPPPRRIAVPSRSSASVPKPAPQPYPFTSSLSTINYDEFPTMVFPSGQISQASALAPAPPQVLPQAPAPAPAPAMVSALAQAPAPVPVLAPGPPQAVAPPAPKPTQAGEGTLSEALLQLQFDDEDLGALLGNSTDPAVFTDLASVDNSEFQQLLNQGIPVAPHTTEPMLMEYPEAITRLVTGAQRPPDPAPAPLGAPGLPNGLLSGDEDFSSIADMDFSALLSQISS

`CCN(CC)C(=O)OC1=C(c2cccc3ccccc23)Oc2ccc(N3CCN(C)CC3)cc2-n2cccc21`: in the data set on Emu-TCL1, the outcome was Active. Besides, the EC50 in the data set on NIH3T3 was 5000 nM. In data set [1], the Activity is recorded as below 30%.

Regarding `COc1cc([C@@H]2c3cc4c(cc3[C@H](O)[C@H]3COC(=O)[C@H]23)OCO4)cc(OC)c1OC` [PODOFILOX], the “Ratio IC50” value in [2] was 1.33; in [5], 0.82. In addition, the IC50 in the data set on A549 came to 12 nM; in the data set on HeLa [3] it was 17 nM; in the data set on A2780 [4], 20 nM; with HeLa [6] it was 14 nM; with A2780 [7], 15 nM. In addition, the result at Tubulin (Homo sapiens) was Active.

Turning to `CN(C)C(=O)OC1=C(c2cccc3ccccc23)Oc2ccc(Cl)cc2-n2cccc21`, the Activity result in [8] and in data set [9] was “>=50%” throughout.

As to `CCN(CC)CCCC(C)NC(=O)OC1=C(c2cccc3ncccc23)Oc2cc3ccccc3cc2-n2cccc21` (racemic), the outcome with Emu-TCL1, in the data set with HL-60 [10], in the data set on SCC-4 [11], with SCC-4 [12], with SCC-4 [13] and with HL-60 [14] was Active. Besides, the outcome in the data set with SCC-4 [16], at Tubulin (Homo sapiens), in the data set with HL-60 [21] and in the data set on KYSE-520 cell line [22] was Active. In addition, the “Ratio IC50” value came out at 1.18 in [2] and 0.72 in [5]. The half-maximal inhibitory concentration (IC50) in the data set with A549 stood at 1380 nM; in the data set on HeLa [3] it was 921 nM; with A2780 [4], 1210 nM; with Ca9-22, 2000 nM; in [18], 1500 nM; in the data set with HeLa [6], 661 nM. For the same compound, the IC50 in the data set with A2780 [7] is 1030 nM; in the data set with KYSE-520 cell line [19], 41900 nM; in the data set with SCC-4 [20], 910 nM; in the data set on OE33 it was 1380 nM. For the same compound, the EC50 in the data set on NIH3T3 amounted to 6000 nM. In addition, in data set [15], the EC50 at 24 h is 45000 nM. For the same compound, in [17], the inhibition entry was “Active”. Also, the Activity entry in data set [1] is recorded as “>=70%”.

With `CC(=O)OC1=C(c2cccc3ccccc23)Oc2cc3c(cc2-n2cccc21)OCO3`, the EC50 in the data set with NIH3T3 was found to be 150 nM. The Activity entry in data set [8] and in data set [9] was “>=50%” in each case.

Turning to `CC(C)(C)OC(=O)N1CCC(C(=O)OC2=C(c3cccc4ncccc34)Oc3cc4ccccc4cc3-n3cccc32)CC1`, the result in the data set on Emu-TCL1 was Active. The EC50 in the data set with NIH3T3 is 6000 nM. Also, the Activity result in data set [1] was “>=30%”.

As to `CC(=O)OC1=C(c2cccc3cccnc23)Oc2cc3ccccc3cc2-n2cccc21`, the result with SCC-4 [11], in the data set on SCC-4 [12], in the data set with SCC-4 [13] and in the data set on SCC-4 [16] was Active. In addition, in [1], the Activity entry was “>=70%”. Besides, the IC50 in the data set with SCC-4 [20] came to 130 nM.

For `CC(=O)OC1=C(c2cccc3ccccc23)Oc2ccc(C)cc2-n2cccc21`, in the data set on NIH3T3, the EC50 came to 300 nM. The Activity entry in data set [8] is “>=50%”; in data set [9], below 30%.

Values taken from ChEMBL document CHEMBL5154824, “Design and synthesis of multifunctional microtubule targeting agents endowed with dual pro-apoptotic and anti-autophagic efficacy” (Eur J Med Chem, 2022).
